Shown are actives, neighbours in structure and some others; about 3.1% of the full set was active somewhere.
GalR3 antagonist = blocks the human galanin receptor 3. inhibition, % at 3 µM. HEK293 GalR3-CNG cAMP membrane potential fluorescence; galR3 body fused to GalR1 C-terminus. 360,000 compounds, 0.44% hits. O60755. AID 651719;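 active means inhibition above the screen-wide average plus 3 SD, cut at about 13% in these data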;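 further: forskolin and galanin both at EC90 stimulate the cells; cAMP rise reported by CNG channel membrane potential dye signal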
Target sequence (O60755 1-299 limits assumed): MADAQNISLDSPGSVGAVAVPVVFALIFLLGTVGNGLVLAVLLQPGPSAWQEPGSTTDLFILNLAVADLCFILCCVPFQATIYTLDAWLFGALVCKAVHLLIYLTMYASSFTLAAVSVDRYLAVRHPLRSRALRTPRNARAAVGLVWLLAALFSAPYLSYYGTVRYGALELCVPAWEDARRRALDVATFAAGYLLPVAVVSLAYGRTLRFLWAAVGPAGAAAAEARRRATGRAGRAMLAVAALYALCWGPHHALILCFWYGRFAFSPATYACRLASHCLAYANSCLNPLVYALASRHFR
OX1R antag-1 = human HCRTR1 antagonism | 330,000 compounds, 0.43% hits | O43613 | inhibition, % at 5 µM | CHO/OX1R cells, Fluo-8 calcium fluorescence, orexin A;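 active means inhibition above its plate's threshold, mean inhibition of all tested compounds on the plate plus 3 SD, cut at about 37% in these data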
Target sequence (O43613 whole entry, looked up): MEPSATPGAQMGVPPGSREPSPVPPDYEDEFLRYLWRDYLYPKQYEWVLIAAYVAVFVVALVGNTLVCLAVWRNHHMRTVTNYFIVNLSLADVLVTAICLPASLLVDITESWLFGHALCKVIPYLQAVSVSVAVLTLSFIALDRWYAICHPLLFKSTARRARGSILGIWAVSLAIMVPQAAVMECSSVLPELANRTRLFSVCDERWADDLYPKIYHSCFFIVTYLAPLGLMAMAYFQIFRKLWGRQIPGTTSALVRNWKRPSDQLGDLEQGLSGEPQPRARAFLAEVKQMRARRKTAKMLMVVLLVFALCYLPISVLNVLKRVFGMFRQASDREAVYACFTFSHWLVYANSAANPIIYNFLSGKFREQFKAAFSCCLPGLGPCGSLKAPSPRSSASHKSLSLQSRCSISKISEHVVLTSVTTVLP
GPR7 antag = human neuropeptides B/W receptor 1 antagonism. P48145. 290,000 compounds, 1.1% hits. inhibition, % at 4.4 µM. GPR7-expressing cells, fluorescence antagonist assay. AID 1861; in the data active means inhibition above about 16%, passing the limit was not always enough;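 further: cells stimulated with the agonist NPW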
CHO parental Ca = counter-screen for OX1R antagonists: effect in parental CHO cells. 330,000 compounds, 0.63% hits. inhibition, % at 5.6 µM. parental CHO-K1, ATP-induced calcium, Fluo-8 fluorescence;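 active means inhibition above that plate's mean sample inhibition plus 3 SD, cut at about 26% in these data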
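Test system: untransfected parental CHO cell line; also added: ATP stimulus; dosing: 5.6 µM, single dose; signal: calcium-sensitive Fluo-8 fluorescence; measure: percent inhibition of ATP-evoked calcium rise, normalized to controls; benchmarks: low control ATP plus DMSO, high control DMSO only; replication: one well per compound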
OX1R antag-2 = antagonists of human orexin 1 receptor (OX1R); inhibition, % at 6.6 µM; AID 485270; O43613; 330,000 compounds, 1.8% hits; OX1R-expressing cells, FRET antagonist read-out; in the data active means inhibition mostly above about 38%, no sharp cut-off; inactive means mostly below about 40%
GPR7 antag cf = confirmation of human GPR7 antagonists; shares compounds with GPR7 antag; GPR7-expressing cells, calcium fluorescence antagonist mode; inhibition, % at 4.4 µM; 2,400 compounds, 52% hits; in the data active means inhibition above about 24%;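 further: stimulated with the GPR7 agonist NPW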
MCHR1 antag = antagonizes human MCHR1, a GPR7 antagonist counter-screen; inhibition, % at 4.4 µM; AID 2148; shares compounds with GPR7 antag; 2,400 compounds, 62% hits; MCHR1-expressing cells, fluorescence antagonist assay; in the data active means inhibition above about 22%
OX1R Fluo8 conf = OX1R (human) antagonism, confirmed; inhibition, % at 5 µM; shares compounds with OX1R antag-1; CHO/OX1R cells, orexin A calcium Fluo-8 fluorescence; 1,100 compounds, 38% hits; in the data active means inhibition above about 29%
CHO Ca counter = counter-screen for OX1R antagonists: effect in parental CHO cells | shares compounds with OX1R antag-1 | parental CHO-K1, ATP-induced calcium, Fluo-8 fluorescence | inhibition, % at 5.6 µM | 1,100 compounds, 9.3% hits | AID 492965;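 active means inhibition above a per-plate limit, the mean inhibition of that plate's test compounds plus 3 SD, cut at about 25% in these data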
OX1R HTRF conf = OX1R (human) antagonism, HTRF confirmed; inhibition, % at 6.6 µM; shares compounds with OX1R antag-2; 1,800 compounds, 49% hits; OX1R-expressing cells, HTRF antagonist assay; in the data active means inhibition above about 55%;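 further: CHO cells expressing OX1R stimulated with orexin A at about EC80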
CHO-K1 HTRF = signal in parental CHO-K1 cells, OX1R antagonist counter-screen. 1,800 compounds, 48% hits. inhibition, % at 6.6 µM. HTRF counterscreen. shares compounds with OX1R antag-2; in the data active means inhibition above about 17%
GalR3 antag conf = GalR3 (human) antagonism, confirmation | 1,600 compounds, 59% hits | inhibition, % at 3 µM | HEK293 GalR3 CNG cAMP biosensor, membrane potential fluorescence; galR3 fused to GalR1 carboxy tail; challenged with forskolin and galanin at EC90 | shares compounds with GalR3 antagonist;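 active means inhibition above the primary screen's cutoff, the mean inhibition of all screened compounds plus 3 SD, cut at about 13% in these data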
HEK-CNG parental = parental cell agonism counter-screen for GalR3 antagonists | shares compounds with GalR3 antagonist | HEK293-CNG parental cells, cAMP membrane potential fluorescence; normalised: DMSO wells 0%, forskolin wells 100% | activation, % at 3 µM | 1,600 compounds, 10% hits | AID 652268; in the data active means activation above about 1.3%
Hits are given with their value; – = inactive; · = no result shown.

SMILES	GalR3 antagonist	OX1R antag-1	GPR7 antag	CHO parental Ca	OX1R antag-2	GPR7 antag cf	MCHR1 antag	GalR3 antag conf	HEK-CNG parental	others
C/C(=N\Nc1ccc(C(F)(F)F)cn1)c1ccc(S(=O)(=O)NCc2ccco2)cc1	–	–	–	–	–	·	·	·	·	OX1R Fluo8 conf=–;CHO Ca counter=–
COc1ccc(NC(=O)C(c2cccc3ccccc23)n2c(=O)c(-c3ccco3)nc3ccccc32)cc1 (stereo not drawn)	–	·	·	·	·	·	·	·	·
C/C(=N\NC(=O)c1ccncc1)c1cc2ccccc2oc1=O	–	–	–	–	–	·	·	·	·
COC(=O)COc1ccc(-c2ccccc2)cc1C=O	17	–	31	–	–	–	38	–	–
O=C(c1ccc([N+](=O)[O-])s1)N1CCN(c2ccc(C(F)(F)F)cn2)CC1	–	–	36	–	99	47	58	·	·	OX1R HTRF conf=–;CHO-K1 HTRF=19
Cc1cccc(N2CCN(C(=O)C3CCN(c4ncnc5c4nc4n5CCCCC4)CC3)CC2C)c1 (stereo not drawn)	–	–	–	–	–	·	·	·	·	OX1R Fluo8 conf=–;CHO Ca counter=–
CCSc1nsc(NC(=O)Nc2cccc(F)c2)n1	69	104	36	101	84	46	60	28	–
N=c1c(C(=O)NCCc2ccccc2)cc2c(=O)n3ccccc3nc2n1CC1CCCO1 (stereo not drawn)	–	–	48	–	88	34	–	·	·	OX1R HTRF conf=83;CHO-K1 HTRF=62
COC(=O)c1ccccc1NC(=O)CSc1nc2ccsc2c(=O)n1CCCCC(=O)O	–	·	·	·	·	·	·	·	·
CCCCNC(=S)NNc1c(Cl)cc(Cl)cc1Cl	–	–	–	–	–	·	·	·	·
Cc1cccc(N2CCN(S(=O)(=O)c3cc(-c4cc(C)no4)ccc3C)CC2C)c1 (stereo not drawn)	52	–	31	–	–	45	61	88	–
CC(C)CC[n+]1ccccc1/C=C/c1ccc(N(C)C)cc1	31	–	76	61	–	78	72	47	16
NS(=O)(=O)c1cccc(NC(=O)Nc2ccc(Cl)cc2)c1	–	–	–	–	–	·	·	·	·	OX1R Fluo8 conf=–;CHO Ca counter=–
O=C(c1ccccc1Cl)N1CCNCC1	–	–	–	–	–	·	·	·	·
CC1(C(=O)Nc2cccc(Oc3ccccc3)c2)CCN1Cc1cccc2c1OCO2 (stereo not drawn)	–	·	·	·	·	·	·	·	·
Cc1cc(C)n(-c2ccc(C(=O)Nc3ccc(S(=O)(=O)NCc4ccco4)cc3)cc2)n1	71	–	45	–	–	67	70	61	–
CC(C)OC(=O)NCCOC(=O)Nc1ccc(Cl)cc1	–	–	–	–	–	·	·	·	·	OX1R Fluo8 conf=–;CHO Ca counter=–
CCN1/C(=C/c2ccc3cc(C)ccc3[n+]2CC)Sc2cc(C)c(C)cc21	51	·	28	·	·	30	–	58	9.7
Cc1nn(-c2ccc(NC(=O)c3ccncc3)cc2)c(C)c1Cl	75	·	32	·	·	52	65	109	–
COc1cc(NS(=O)(=O)c2ccc(F)cc2)c(OC)cc1NC(=O)C1CC1	·	·	–	·	·	·	·	·	·
O=C(Nc1nc(-c2ccccc2)cs1)c1ccccc1NS(=O)(=O)c1ccc(F)cc1	17	64	24	57	94	42	60	77	–
CCOC(=O)C1(CCOc2ccccc2)CCN(Cc2ccc(OC)c(COC)c2)CC1	13	–	36	–	–	36	52	64	3.5
CC(=O)c1cn(CCOc2cc(C)ccc2C)c2ccccc12	84	–	29	33	–	47	68	84	–
CCC(=O)N(CCC(Cc1ccccc1)c1ccco1)Cc1ccco1 (stereo not drawn)	–	–	–	–	–	·	·	·	·
COC(=O)[C@@]12C[C@@H](CC(=O)NCCCN3CCCC3=O)C(=O)N(Cc3ccc4c(c3)OCO4)C1=CCC(C)(C)C2	–	·	·	·	·	·	·	·	·
SMILES	GalR3 antagonist	OX1R antag-1	GPR7 antag	CHO parental Ca	OX1R antag-2	GPR7 antag cf	MCHR1 antag	GalR3 antag conf	HEK-CNG parental	others
Cc1cccc(C)c1N/C=C/c1onc(C)c1[N+](=O)[O-]	–	–	–	–	–	·	·	·	·
CCCOc1ncnc2c1[nH]c1ccccc12	–	–	–	–	–	·	·	·	·
CC(=O)C1=C(c2ccc(Br)cc2)C(=O)c2ccccc2C1=O	–	–	–	–	–	·	·	·	·
Cc1cc(NC(=O)CCCSc2nc(-c3ccco3)cc(C(F)(F)F)n2)no1	–	–	–	–	–	·	·	·	·
CCc1ccc(CN(C)C(=O)c2cc(COc3cccc4cnccc34)on2)cc1	14	51	38	67	–	–	46	84	–
O=C(Nc1ccc(S(=O)(=O)Nc2ccc(F)cc2)cc1)c1ccc(CN2CCOCC2)cc1	67	–	30	–	–	66	77	109	–
O=C(Nc1ccc(F)cc1)C(CCc1ccccc1)N1CCN(c2ccncc2)CC1 (stereo not drawn)	–	·	·	·	·	·	·	·	·
O=C(c1ccc2ccccc2c1)C1CCCN(S(=O)(=O)c2cccnc2)C1 (stereo not drawn)	–	–	–	–	–	·	·	·	·	OX1R Fluo8 conf=–;CHO Ca counter=–
Cc1ccc(NC(=O)CSc2ncnc3ccccc23)cc1S(=O)(=O)N1CCCCCC1	96	–	24	34	–	53	71	108	–
COc1ccc(-c2nc3ccccc3s2)cc1O	–	85	–	–	112	·	·	·	·	OX1R Fluo8 conf=37;CHO Ca counter=–;OX1R HTRF conf=98;CHO-K1 HTRF=–
COc1ccc(NC(=O)CCc2nc(-c3ccc(C)cc3)no2)cc1Cl	–	–	–	–	–	·	·	·	·	OX1R Fluo8 conf=–;CHO Ca counter=–
COc1cc2c3c(c1)C(C)=CC(C)(C)N3C(=O)C2=O	14	–	27	–	–	–	23	–	–
CN(C)c1ccc(-c2ccnc3c2CC(C)(C(=O)Nc2ccc(Cl)c(C(F)(F)F)c2)O3)cc1 (stereo not drawn)	–	·	·	·	·	·	·	·	·
